Reference: ChEMBL document CHEMBL2016450, “Design, synthesis, and biological evaluation of chalcone oxime derivatives as potential immunosuppressive agents” (Bioorg Med Chem Lett, 2012)
The source made the active and inactive calls. The calls are words filed in the database; no cut-off is given here.

Experiments:
[1] = Immunosuppressive activity in anti-CD3/[…] co-stimulated Balb/c mouse lymph node cells assessed as inhibition of cell proliferation after 72 hrs by ELISA; type: functional
Summary of the method: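 Lymph node cells co-stimulated with anti-CD3/anti-CD28. The IC50 is the concentration inhibiting proliferation by 50% relative to control values. Cyclosporin A served as the reference control.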

[2] = Selectivity index, ratio of CC50 for Balb/c mouse lymph node cells to IC50 for anti-CD3/[…] co-stimulated mouse Balb/c mouse lymph node cells; type: functional
Summary of the method: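 The selectivity index is CC50 on unstimulated lymph node cells divided by IC50 for proliferation of anti-CD3/anti-CD28 co-stimulated lymph node cells, both relative to control values.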

[3] = Cytotoxicity against Balb/c mouse lymph node cells after 48 hrs by MTT assay; type: cell-based
Summary of the method: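 Naïve lymph node cells; the CC50 is the concentration giving 50% cell survival. Cyclosporin A served as the reference control.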

Mus musculus [4] = organism: Mus musculus; test: Induction of apoptosis in anti-CD-3/[…] co-stimulated Balb/c mouse lymph node cells assessed as caspase 3 cleavage product p17 formation after 24 hrs by Western blot analysis; type: functional
Summary of the method: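 Anti-CD3/anti-CD28 co-stimulated lymph node cells were treated with compound across a dose series. Lysates were probed by Western blot with an anti-cleaved caspase-3 antibody that recognises the p17 cleavage fragment.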

[5] = Induction of apoptosis in anti-CD-3/[…] co-stimulated Balb/c mouse lymph node cells assessed as apoptotic cells at 20 ug/ml after 24 hrs by annexin V/PI staining-based flow cytometric analysis; type: functional
Summary of the method: (§1)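 Lymph node cells isolated from naïve mice were cultured with anti-CD3/anti-CD28 plus compound at 10, 20 or 40 µg/mL for 24 h. Cells were stained with Annexin V-FITC/PI and apoptotic cells were counted by flow cytometry.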

[6] = Induction of apoptosis in anti-CD-3/[…] co-stimulated Balb/c mouse lymph node cells assessed as apoptotic cells at 10 ug/ml after 24 hrs by annexin V/PI staining-based flow cytometric analysis; type: functional; summary of the method: as §1
[7] = Induction of apoptosis in anti-CD-3/[…] co-stimulated Balb/c mouse lymph node cells assessed as apoptotic cells at 40 ug/ml after 24 hrs by annexin V/PI staining-based flow cytometric analysis; type: functional; summary of the method: as §1
Mus musculus [8] = organism: Mus musculus; test: Induction of apoptosis in anti-CD-3/[…] co-stimulated Balb/c mouse lymph node cells assessed as apoptotic cells after 24 hrs by annexin V/PI staining-based flow cytometric analysis; type: functional; summary of the method: as §1
Mus musculus [9] = organism: Mus musculus; test: Induction of apoptosis in anti-CD-3/[…] co-stimulated Balb/c mouse lymph node cells assessed as PARP cleavage at 10 to 40 ug/ml after 24 hrs by Western blot analysis; type: functional

Row | SMILES | IC50 [1] [µM] | Ratio CC50/IC50 [2] | CC50 at 48 h [3] [µM] | Activity (Mus musculus [4]) | Activity [5] [%] | Activity [6] [%] | Activity [7] [%] | Activity (Mus musculus [8]) | Activity (Mus musculus [9])
1 | Cc1ccc(C(/C=C/c2ccc(F)cc2)=N/O)cc1 | 11.2 | 1.17 | 13.2 |  |  |  |  |  | 
2 | Cc1ccc(C(/C=C/c2ccc(Cl)cc2)=N/O)cc1 | 11.6 | 1.84 | 21.3 |  |  |  |  |  | 
3 | COc1ccc(C(/C=C/c2ccc(F)cc2)=N/O)cc1 | 11 | 1.23 | 13.5 |  |  |  |  |  | 
4 | COc1ccc(/C=C/C(=O)c2ccc(OC)cc2)cc1 [4,4'-DIMETHOXYCHALCONE] | 23.6 | 75.98 | 1790 |  |  |  |  |  | 
5 | COc1ccc(C(/C=C/c2ccc(Cl)cc2Cl)=N/O)cc1 | 11.2 | 2.24 | 25 |  |  |  |  |  | 
6 | O/N=C(\C=C\c1ccc(Cl)cc1)c1ccc(F)cc1 | 10.9 | 1.36 | 14.8 |  |  |  |  |  | 
7 | O/N=C(\C=C\c1ccc(F)cc1)c1ccc(Br)cc1 | 13.3 | 1.53 | 20.3 |  |  |  |  |  | 
8 | COc1ccc(C(=O)/C=C/c2ccc(Br)cc2)cc1 | 25.1 | 3.73 | 93.7 |  |  |  |  |  | 
9 | COc1ccc(C(/C=C/c2ccc(Br)cc2)=N/O)cc1 | 13.9 | 52.93 | 737 | Dose-dependent effect | 32.25 | 22.71 | 40.63 | Dose-dependent effect | 
10 | COc1ccc(/C=C/C(=N\O)c2ccc(OC)cc2)cc1 | 12.3 | 176.69 | 2170 | Dose-dependent effect | 34.05 | 25.83 | 96.46 | Dose-dependent effect | Active
11 | COc1ccc(/C=C/C(=N\O)c2ccc(Cl)cc2)cc1 | 5.85 | 4.16 | 24.3 |  |  |  |  |  | 
12 | Cc1ccc(C(/C=C/c2ccc(Cl)c(Cl)c2)=N/O)cc1 | 6.34 | 2.32 | 14.7 |  |  |  |  |  | 
13 | O/N=C(\C=C\c1cccs1)c1ccc(Cl)cc1 | 9.59 | 1.23 | 11.8 |  |  |  |  |  | 
14 | COc1ccc(/C=C/C(=N\O)c2ccc(C)cc2)cc1 | 6.24 | 18.82 | 117 |  |  |  |  |  | 
15 | O/N=C(\C=C\c1ccc(Cl)c(Cl)c1)c1ccc(Br)cc1 | < 5 |  | < 5 |  |  |  |  |  | 
16 | O/N=C(\C=C\c1ccc(Cl)cc1)c1ccc(Cl)cc1 | 9.15 | 1.54 | 14.1 |  |  |  |  |  | 
17 | COc1ccc(C(/C=C/c2ccc(Cl)cc2)=N/O)cc1 | 11.5 | 25.31 | 291 |  |  |  |  |  | 
18 | COc1ccc(C(/C=C/c2ccccc2)=N/O)cc1 | 11.8 | 2.42 | 28.6 |  |  |  |  |  | 
19 | COc1ccc(C(/C=C/c2cccs2)=N/O)cc1 | 8.49 | 1.25 | 10.6 |  |  |  |  |  | 
20 | Cc1ccc(C(/C=C/c2ccc(Br)cc2)=N/O)cc1 | 11.6 | 2.94 | 34.2 |  |  |  |  |  | 
21 | O/N=C(\C=C\c1cccs1)c1ccc(Br)cc1 | 11.2 | 1.38 | 15.3 |  |  |  |  |  | 
22 | O/N=C(\C=C\c1ccc(Cl)cc1)c1ccc(Br)cc1 | 14.7 | 1.68 | 24.7 |  |  |  |  |  | 
23 | COc1ccc(/C=C/C(=N\O)c2ccc(Br)cc2)cc1 | < 5 | >4.75 | 23.7 |  |  |  |  |  | 
24 | O/N=C(\C=C\c1ccc(F)cc1)c1ccc(Cl)cc1 | 10.6 | 1.08 | 11.5 |  |  |  |  |  | 
